# Assay outcomes: PubChem BioAssay, The Scripps Research Institute Molecular Screening Center
# This is a sample that favours compounds with a hit; in the whole collection about 1.6% have one here.
# UHRF1 binding = UHRF1 methyl-DNA binding inhibition; Q96T88; UHRF1 binding to methylated oligo, TR-FRET; inhibition, % at 4.4 µM; 0.75% of 370,000 active; in the data active means inhibition above about 21%;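 further: UHRF1 SRA domain binding a hemimethylated CpG hairpin DNA probe; 0% = median of test compound wells and 100% = reference inhibitor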
# Target sequence (Q96T88 whole entry, looked up, the tested form may be a part): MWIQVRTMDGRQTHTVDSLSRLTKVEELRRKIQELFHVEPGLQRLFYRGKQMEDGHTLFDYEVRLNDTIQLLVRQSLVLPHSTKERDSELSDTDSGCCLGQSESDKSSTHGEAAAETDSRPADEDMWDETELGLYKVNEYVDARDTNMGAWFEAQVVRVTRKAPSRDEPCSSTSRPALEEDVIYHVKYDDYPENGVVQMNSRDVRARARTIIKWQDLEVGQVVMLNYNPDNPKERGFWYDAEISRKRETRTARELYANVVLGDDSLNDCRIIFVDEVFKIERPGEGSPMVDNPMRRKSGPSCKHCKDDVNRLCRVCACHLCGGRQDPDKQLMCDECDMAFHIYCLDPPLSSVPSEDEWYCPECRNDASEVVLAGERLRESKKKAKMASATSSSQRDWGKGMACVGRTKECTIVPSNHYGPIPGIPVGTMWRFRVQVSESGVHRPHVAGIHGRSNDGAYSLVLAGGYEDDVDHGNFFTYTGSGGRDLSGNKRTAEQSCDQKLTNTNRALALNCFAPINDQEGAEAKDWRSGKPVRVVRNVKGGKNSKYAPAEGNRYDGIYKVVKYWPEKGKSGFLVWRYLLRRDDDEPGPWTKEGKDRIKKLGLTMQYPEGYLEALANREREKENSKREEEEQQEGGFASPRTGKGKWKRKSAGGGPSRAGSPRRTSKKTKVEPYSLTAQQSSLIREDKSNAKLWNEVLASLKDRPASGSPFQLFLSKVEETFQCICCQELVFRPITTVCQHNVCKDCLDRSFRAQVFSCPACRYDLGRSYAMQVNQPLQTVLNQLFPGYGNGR
# MBD2 DNA inh = MBD2-methylated oligo binding inhibition; inhibition, % at 4.4 µM; 0.31% of 370,000 active; TR-FRET, MBD2 binding to methylated oligonucleotide; Q9UBB5; in the data active means inhibition above about 13%
# LEDGF integ inh = blocks HIV-1 LEDGF/p75-dependent DNA integration; TR-FRET IN-LEDGF/p75 DNA integration, Eu/Cy5; inhibition, % at 3.7 µM; 0.64% of 370,000 active; AID 743269;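 active means inhibition above the screen-wide mean plus 3 SD, cut at about 13% in these data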;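 further: signal is the Cy5 over europium emission ratio at 671 and 618 nm; 0% = plate median of compound wells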
# TDP2 inh = blocks human TDP2 phosphodiesterase activity | O95551 | inhibition, % at 12.8 µM | 0.34% of 370,000 active | recombinant TDP2, T5PNP hydrolysis, p-nitrophenol absorbance 415 nm;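 active means inhibition above the mean of all tested compounds plus 3 SD, set per campaign, cut at about 25% in these data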;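 further: 0% = DMSO with enzyme and 100% = buffer with substrate but no TDP2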
#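 Test system: Human TDP2 enzyme | Reagent: 5 mM T5PNP | Compound dosing: 12.8 µM single point, 1% DMSO | Incubation: Enzyme reaction with compound for 2 h at 37 °C | Technique: p-Nitrophenol epi absorbance | Read-out: % inhibition relative to enzyme-containing and enzyme-free wells | Benchmarks: High control without enzyme, low control DMSO plus TDP2 | Replicates: Singlicate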
# UHRF1 DNA bind = UHRF1 methyl-oligo binding inhibition as MBD2 counter-screen; UHRF1 binding to methylated oligonucleotide, TR-FRET; 25% of 1,000 active; shares compounds with MBD2 DNA inh; inhibition, % at 4.4 µM; in the data active means inhibition above about 21%;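 further: UHRF1 SRA domain binding a labeled hemimethylated CpG hairpin DNA; 0% = vehicle only and 100% = reference inhibitor with vehicle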
# MBD2 DBD conf = MBD2-DBD methyl-DNA binding inhibition, TR-FRET confirmation; 26% of 1,000 active; inhibition, % at 4.4 µM; shares compounds with MBD2 DNA inh; AID 720531; TR-FRET MBD2-DBD binding to methylated oligonucleotide
# TDP2 confirm = confirmation of human TDP2 inhibitors. shares compounds with TDP2 inh. recombinant human TDP2, absorbance read-out. inhibition, % at 12.8 µM. 22% of 1,100 active; in the data active means inhibition above about 25%;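 further: 0% = vehicle with enzyme and 100% = no enzyme buffer only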
# IN multimer act = HIV-1 integrase multimerization activation, counter-screen | shares compounds with LEDGF integ inh | TR-FRET HIV-1 integrase multimerization, biochemical | activation, % at 7.7 µM | 17% of 2,000 active | AID 1053131; in the data active means activation above about 8.9%
# TR-FRET interf = TR-FRET optical interference, LEDGF/p75 integration counter-screen | 2,000 tested, under 10 active | TR-FRET optical interference counterscreen, HIV-1 IN multimerization | shares compounds with LEDGF integ inh | inhibition, % at 7.7 µM;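 active means inhibition above the mean over all tested compounds plus 3 SD, which no compound reached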;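 further: 0% = integrase with antibodies and DMSO and 100% = antibodies without integrase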
# LEDGF integ conf = LEDGF/p75-dependent HIV-1 integration inhibition, confirmation; 36% of 2,000 active; AID 1053136; TR-FRET LEDGF/p75-dependent HIV-1 integration, biochemical; shares compounds with LEDGF integ inh; inhibition, % at 3.7 µM
# Active calls of the source: *; . = not tested or not shown. Unless noted, no stated cut-off is given here; in the data, active means inhibition above about 14%; inactive means the rest.
SMILES,UHRF1 binding,MBD2 DNA inh,LEDGF integ inh,TDP2 inh,UHRF1 DNA bind,MBD2 DBD conf,TDP2 confirm,IN multimer act,TR-FRET interf,LEDGF integ conf
Cc1c(Br)c(O)c(Br)c2sc(=O)oc12,33*,16*,55*,42*,9,5,16,2,-8,14*
Nn1cnnc1N/N=C\c1ccc(-c2ccccc2[N+](=O)[O-])o1,11,-3,38*,66*,.,.,39*,2,-9,1
O=C(NCc1ccccc1)[C@H]1CCCN1C(=O)[C@H]1CCCN1C(=O)c1cccc(F)c1,1,2,1,6,.,.,.,.,.,.
Nc1[nH]c(C(=O)c2ccccc2)c(-c2ccc3ccccc3c2)c1C(=O)NC1CC1,-2,-5,1,14,.,.,.,.,.,.
COC(=O)C[C@H]1CC[C@H]2[C@H](COc3ccc(NC(=O)c4cccs4)cc3C(=O)N2C)O1,-1,2,0,0,.,.,.,.,.,.
COCCN(C[C@@H]1[C@H](c2ccccc2)[C@H](CO)N1c1nc(C)c(C)s1)S(=O)(=O)c1ccccc1[N+](=O)[O-],1,-3,3,-4,.,.,.,.,.,.
COC(=O)c1cc2c(c3c4cc(OC)ccc4n(S(=O)(=O)c4ccc(OC)cc4)c13)C(=O)N(Cc1ccccc1OC)C2,-1,-5,4,7,.,.,.,.,.,.
COc1ccc(Cn2ccc3ccc(-c4ccc5ccn(Cc6ccc(OC)cc6)c5c4)cc32)cc1,0,0,-2,-3,.,.,.,.,.,.
C=CC(=O)N1C/C(=C/c2ccc(F)cc2)C(=O)/C(=C\c2ccc(F)cc2)C1,40*,15*,14*,-14,25*,15*,.,11*,-54,18*
O=Cc1ccc2oc3nc4n(c(=O)c3c(=O)c2c1)CCCS4,16,18*,20*,-12,38*,36*,.,17*,-63,32*
Oc1ccc(/C=N/NC(=S)Nc2cccnc2)c(O)c1O,64*,30*,84*,35*,-6,-2,5,30*,-152,84*
Cc1ccc(C=NNC(=O)CSc2nc3sc4c(c3c(=O)n2-c2ccccc2)CCCC4)s1,0,-1,0,1,.,.,.,.,.,.
COc1ccc(OCc2nn3c(-c4ccccn4)nnc3s2)cc1,0,22*,3,10,5,3,.,.,.,.
Cc1ccc(/C=C2/C(=O)c3ccc(C(=O)O)cc3C2=O)o1,78*,22*,69*,26*,40*,2,25*,25*,-88,58*
O=S(=O)(Nc1ccc(O)c2ccccc12)c1cccs1,0,-6,26*,50*,.,.,30*,2,-9,13
C=CCC12C[C@@]3(O[C@H](c4ccc(C(F)(F)F)cc4)N=C3C[C@H](c3ccc(OC)cc3)[C@H]1C)N(Cc1ccc3c(c1)OCO3)C2=O,3,1,-4,0,.,.,.,.,.,.
CC(=O)c1sc2nc(-c3ccco3)ccc2c1N,92*,45*,59*,1,28*,7,.,8,-29,4
C=C(C)C(=O)Oc1ccc(N=Nc2ccc(C)cc2)ccc1=O,62*,38*,18*,6,66*,43*,.,31*,-157,26*
CN1C2=N[C@@H](c3cccc(C(F)(F)F)c3)CC(=O)N2/C(=C\c2ccccc2)[C@H]1c1ccccc1,51*,31*,16*,0,29*,23*,.,20*,-99,8
CN1C2=N[C@@H](c3ccc(Br)cc3)CC(=O)N2/C(=C\c2ccccc2)[C@@H]1c1ccccc1,-1,5,-5,-2,.,.,.,.,.,.
Cc1ccc(S(=O)(=O)Oc2ccccc2[N+](=O)[O-])cc1,-1,14*,35*,-2,2,2,.,-2,9,-5
Cn1cccc1C(=O)N1CCN(S(=O)(=O)c2cccc3ccccc23)CC1,0,3,1,4,.,.,.,.,.,.
O=C(NCc1ccccc1)c1ccc(N2CCC3(CC2)CC(c2ccccc2)=NO3)c([N+](=O)[O-])c1,-2,-4,-2,8,.,.,.,.,.,.
O=C1C(Nc2ccc(O)cc2)=C/C(=N/S(=O)(=O)c2cccs2)c2ccccc21,3,-11,55*,78*,.,.,78*,7,-26,70*
O=C(/C=C/c1cccs1)Nc1scc(-c2ccccc2)c1C(=O)O,22*,14*,23*,16,2,2,.,2,-8,35*
SMILES,UHRF1 binding,MBD2 DNA inh,LEDGF integ inh,TDP2 inh,UHRF1 DNA bind,MBD2 DBD conf,TDP2 confirm,IN multimer act,TR-FRET interf,LEDGF integ conf
C[C@H]1C(c2ccccc2F)O[C@]2(C[C@H](O)c3c(ccc4ccccc34)O2)C[C@@H]1O (stereo partly drawn),-2,1,2,1,.,.,.,.,.,.
CN(C)c1ccc(O)c2c1CC1CC3[C@@H](N(C)C)C(=O)C(C(N)=O)=C(O)[C@]3(O)C(=O)C1=C2O (stereo partly drawn),80*,35*,77*,10,36*,15*,.,51*,-182,48*
Cc1nc2sc(C(c3ccco3)N3CCN(c4ccccc4F)CC3)c(O)n2n1 (stereo not drawn),-4,-4,1,0,.,.,.,.,.,.
O=C(CCO)c1ccc(O)cc1,28*,16*,32*,2,55*,28*,.,54*,-273,71*
O=C(NN1C(=O)/C(=C/C=C/c2ccco2)SC1=S)c1ccncc1,97*,74*,83*,19,90*,63*,.,47*,-165,83*
CN(C)[C@@H]1CCN(c2ccc3c(c2)O[C@H]2CCN(C2)S3(=O)=O)C1,1,1,4,-6,.,.,.,.,.,.
O=C(OC12CCCN(C1)/C(=C/c1ccccc1)C2)c1cccc(F)c1 (stereo not drawn),1,-4,3,3,.,.,.,.,.,.
O=S(=O)(c1ccccc1)n1c(CN2CCOCC2)nc2ccccc21,-2,-6,8,-1,.,.,.,.,.,.
O=C(O)c1cn(-c2ccccc2)nc1-c1ccncc1,5,7,4,-2,.,.,.,.,.,.
Cc1cccc(NC(=O)C2CCN(C(=O)[C@@H]3Cc4ccccc4CN3)CC2)c1,-3,-4,-4,0,.,.,.,.,.,.
Cc1c(C=O)c(C=O)c(C)n1Cc1ccccc1,31*,16*,22*,25*,4,4,1,-2,11,12
O=C(N/N=C/c1cccc(F)c1)c1cc(-c2ccco2)nc2ccccc12,30*,24*,20*,4,42*,36*,.,21*,-107,49*
CCOC(=O)N1CCC(N2C(=O)c3ccccc3C2Nc2ccc3c(c2)OCCO3)CC1 (stereo not drawn),-2,-5,-2,0,.,.,.,.,.,.
Clc1cccc(Cc2c(C3CCCCC3)nc3ccc(Br)cn23)c1,5,4,6,-12,.,.,.,.,.,.
CCCCn1c(SCC(=O)Nc2sc3c(c2C(N)=O)CCC3)nnc1-c1ccccc1,20,13*,-1,3,6,2,.,.,.,.
